Test results reported in ChEMBL document CHEMBL4052822, “Design and Synthesis of Orally Bioavailable Piperazine Substituted 4(1H)-Quinolones with Potent Antimalarial Activity: Structure-Activity and Structure-Property Relationship Studies” (J Med Chem, 2018).
Activity calls are given as the source filed them. No cut-off for these calls is given here.

What was measured:
Plasmodium berghei [1] = experiment: Antimalarial activity against liver stage form of luciferase transfected Plasmodium berghei sporozoites infected in mouse assessed as inhibition of parasitemia at 100 mg/kg administered via oral gavage 1 hr post infection measured on day 9 by bioluminescence method relative to control; type: functional
Plasmodium falciparum [2] = experiment: Antimalarial activity against mefloquine/chloroquine/atovaquone/pyrimethamine-resistant Plasmodium falciparum TM90-C2B infected in human type A-positive erythrocytes after 48 hrs by [3H]-hypoxanthine incorporation assay; type: functional, cell-based
In short: (§1)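 Compound from 10.0 mM DMSO stock, diluted ≥1:400, then 11 concentrations in duplicate. Incubated at 37 °C under 90% N2/5% O2/5% CO2 for 48 h, then 3H-hypoxanthine added for 24 h more. CPM counted; EC50 by nonlinear regression.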

Plasmodium berghei [3] = experiment: Antimalarial activity against liver stage form of luciferase transfected Plasmodium berghei sporozoites infected in mouse assessed as inhibition of parasitemia at 50 mg/kg, sc administered 1 hr post infection measured on day 9 by bioluminescence method relative to control; type: functional
Plasmodium berghei [4] = experiment: Antimalarial activity against liver stage form of luciferase transfected Plasmodium berghei sporozoites infected in mouse assessed as inhibition of parasitemia at 50 mg/kg administered via oral gavage 1 hr post infection measured on day 9 by bioluminescence method relative to control; type: functional
Plasmodium berghei [5] = experiment: Antimalarial activity against liver stage form of luciferase transfected Plasmodium berghei sporozoites infected in mouse assessed as protection against parasitemia at 25 to 100 mg/kg administered via oral gavage 1 hr post infection measured on day 6 to 13 by bioluminescence method; type: functional, organism-based
In short: (§2)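 Mice infected with luciferase-expressing P. berghei sporozoites, five per group. A single dose in PEG 400 was given orally by gavage (25, 50, 100 mg/kg) or subcutaneously (50 mg/kg) 1 h after infection. Infected untreated controls and a primaquine drug control were included. Whole-animal imaging was done 5 min after ip D-luciferin (100 mg/kg) under isoflurane, at 44 h and days 6, 9 and 13. Survival/cure followed to day 30.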

Plasmodium falciparum [6] = experiment: Antimalarial activity against pyrimethamine/chloroquine-resistant Plasmodium falciparum W2 infected in human type A-positive erythrocytes after 48 hrs by [3H]-hypoxanthine incorporation assay; type: functional, cell-based; in short: as §1
Plasmodium berghei [7] = experiment: Antimalarial activity against liver stage form of luciferase transfected Plasmodium berghei sporozoites infected in mouse assessed as protection against parasitemia at 25 to 100 mg/kg administered via oral gavage 1 hr post infection measured at 44 hrs by bioluminescence method; type: functional, organism-based; in short: as §2
Plasmodium berghei [8] = experiment: Antimalarial activity against liver stage form of luciferase transfected Plasmodium berghei sporozoites infected in mouse assessed as protection against parasitemia at 50 mg/kg, sc administered 1 hr post infection measured at 44 hrs by bioluminescence method; type: functional, organism-based; in short: as §2
Plasmodium berghei [9] = experiment: Antimalarial activity against liver stage form of luciferase transfected Plasmodium berghei sporozoites infected in mouse assessed as inhibition of parasitemia at 25 mg/kg administered via oral gavage 1 hr post infection measured on day 9 by bioluminescence method relative to control; type: functional
[10] = Aqueous solubility of compound at pH 6.5; type: physicochemical
Plasmodium berghei [11] = experiment: Antimalarial activity against liver stage form of luciferase transfected Plasmodium berghei sporozoites infected in mouse assessed as protection against parasitemia at 50 mg/kg, sc administered 1 hr post infection measured on day 6 to 13 by bioluminescence method; type: functional, organism-based; in short: as §2
Plasmodium berghei [12] = experiment: Antimalarial activity against liver stage form of luciferase transfected Plasmodium berghei sporozoites infected in mouse assessed as protection against parasitemia at 100 mg/kg administered via oral gavage 1 hr post infection measured on day 30 by bioluminescence method; type: functional, organism-based; in short: as §2
Plasmodium berghei [13] = experiment: Antimalarial activity against Plasmodium berghei infected in human HepG2 cells after 44 hrs by luciferase assay; type: functional, cell-based; details: HepG2, 44 h
In short: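 HepG2 cells, 75000 per well, in DMEM with 10% FBS at 37 °C, 5% CO2. 5000 Pb luciferase sporozoites from dissected mosquito salivary glands added per well for 3 h, then washed three times with PBS. Serially diluted compound added in triplicate, 44 h at 37 °C. Cells lysed, luciferase substrate added, luminescence read.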

Plasmodium berghei [14] = experiment: Antimalarial activity against liver stage form of luciferase transfected Plasmodium berghei sporozoites infected in mouse assessed as protection against parasitemia at 100 mg/kg administered via oral gavage 1 hr post infection measured on day 6 to 13 by bioluminescence method; type: functional, organism-based; in short: as §2
Plasmodium berghei [15] = experiment: Antimalarial activity against liver stage form of luciferase transfected Plasmodium berghei sporozoites infected in mouse assessed as protection against parasitemia at 100 mg/kg administered via oral gavage 1 hr post infection measured at 44 hrs by bioluminescence method; type: functional, organism-based; in short: as §2
Plasmodium berghei [16] = experiment: Antimalarial activity against liver stage form of luciferase transfected Plasmodium berghei sporozoites infected in mouse assessed as protection against parasitemia at 50 mg/kg, sc administered 1 hr post infection measured on day 30 by bioluminescence method; type: functional, organism-based; in short: as §2
Plasmodium berghei [17] = experiment: Antimalarial activity against liver stage form of luciferase transfected Plasmodium berghei sporozoites infected in mouse assessed as protection against parasitemia at 25 to 50 mg/kg administered via oral gavage 1 hr post infection measured on day 30 by bioluminescence method; type: functional, organism-based; in short: as §2

SMILES	inhibition in vivo at 100 mg/kg (Plasmodium berghei [1])	EC50 (Plasmodium falciparum [2])	inhibition in vivo at 50 mg/kg (Plasmodium berghei [3])	inhibition in vivo at 50 mg/kg (Plasmodium berghei [4])	Activity (Plasmodium berghei [5])	EC50 (Plasmodium falciparum [6])	Activity (Plasmodium berghei [7])	Activity (Plasmodium berghei [8])	inhibition in vivo at 25 mg/kg (Plasmodium berghei [9])	solubility [10]	Activity (Plasmodium berghei [11])	Activity (Plasmodium berghei [12])	EC50 (Plasmodium berghei [13])	Activity (Plasmodium berghei [14])	Activity (Plasmodium berghei [15])	Activity (Plasmodium berghei [16])	Activity (Plasmodium berghei [17])
COC(=O)c1c[nH]c2cc(CN3CCN(c4ccccc4)CC3)ccc2c1=O	> 99%	480 nM	> 99%	85.1%	Active	1.3 nM	Active	Active	65.3%	≥ 80 µM	Active	Active	4.7 nM	–	–	–	–
COC(=O)c1c[nH]c2cc(CN3CCN(Cc4ccc(OC)cc4)CC3)ccc2c1=O	–	800 nM	20.1%	–	–	2.5 nM	–	–	49.1%	–	–	–	83 nM	Active	Active	inactive	Active
